An excerpt weighted towards active compounds, which were near 0.79% of everything screened.
hIAP act: human IAP activators, primary screen, biochemical, luminescence, uHTS. Intestinal-type alkaline phosphatase (Homo sapiens), P09923. 330,000 tested, 0.16% active. purified human IAP, CDP-Star luminescence, 30 min; active compounds read high; 1 = vehicle-only enzyme, 0 = enzyme-free background. AID 2524, 2010. activation factor at 10 µM;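 active means activation factor of the enzyme at least 2-fold when tested at 20 µM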
Target sequence (P09923 whole entry, looked up): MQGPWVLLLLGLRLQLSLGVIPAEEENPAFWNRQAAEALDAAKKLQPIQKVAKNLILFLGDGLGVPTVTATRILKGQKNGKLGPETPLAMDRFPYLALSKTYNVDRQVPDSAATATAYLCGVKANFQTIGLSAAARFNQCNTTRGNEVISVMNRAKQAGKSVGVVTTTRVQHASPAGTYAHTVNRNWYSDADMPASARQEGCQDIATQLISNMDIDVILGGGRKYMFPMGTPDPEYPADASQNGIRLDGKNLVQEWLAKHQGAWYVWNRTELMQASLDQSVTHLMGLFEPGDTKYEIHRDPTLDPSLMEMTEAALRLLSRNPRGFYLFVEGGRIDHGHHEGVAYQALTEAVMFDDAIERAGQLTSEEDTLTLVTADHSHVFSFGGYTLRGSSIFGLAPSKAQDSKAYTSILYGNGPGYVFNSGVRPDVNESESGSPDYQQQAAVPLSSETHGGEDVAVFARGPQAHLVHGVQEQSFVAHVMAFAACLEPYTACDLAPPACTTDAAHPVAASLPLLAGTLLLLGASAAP
bIAP activator: bovine intestinal alkaline phosphatase activators, primary screen, biochemical, bovine IAP, CDP-star luminescence | alkaline phosphatase, intestinal [Bos taurus] | purified bovine IAP, 30 min; active compounds read high; fold of DMSO-control signal, blank-subtracted | activation factor at 20 µM | 200,000 tested, 0.17% active | AID 1016, 2008;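 active means activation factor of 2 or more at 20 µM, a signal rise over negative controls twice the positive control's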
mIAP activ: activators of mouse IAP, primary screen, biochemical, luminescence, uHTS; intestinal alkaline phosphatase [Mus musculus]; muIAP, CDP-Star luminescence, 30 min; active compounds read high; 1 = vehicle-only enzyme signal, 0 = enzyme-free wells; activation factor at 10 µM; 330,000 tested, 0.24% active; AID 2805, 2010;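 active means activation factor of at least 2 at 20 µM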
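Assay system: mouse IAP enzyme; reagent: chemiluminescent substrate CDP-Star; dosing: test compounds delivered from DMSO solution; schedule: 30 min at room temperature; measured by: luminescence from enzymatic CDP-Star hydrolysis; controls: DMSO-only wells and no-enzyme negative control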
mIAP inh: inhibitors of mouse IAP, primary screen, biochemical, luminescence, uHTS. intestinal alkaline phosphatase [Mus musculus]. inhibition, % at 10 µM. AID 2806, 2010. purified mouse IAP, CDP-Star luminescence, 30 min. 330,000 tested, 0.2% active;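 active means inhibition of at least 40% at 10 µM in the primary screen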;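 further: plate controls were DMSO with enzyme for no effect and no enzyme wells for full effect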
bIAP inhibitor: bovine intestinal alkaline phosphatase inhibitors, primary screen, selectivity assay for TNAP inhibitor project, biochemical, bovine IAP, CDP-star luminescence. alkaline phosphatase, intestinal [Bos taurus]. purified bovine IAP, 30 min. inhibition, % at 20 µM. 190,000 tested, under 10 active. AID 1019, 2008;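 active means over 50% inhibition of intestinal alkaline phosphatase at 20 µM in the single-dose screen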
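Assay system: bovine IAP enzyme; medium: DEA buffer 100 mM, pH 9.8, with MgCl2 1.0 mM, ZnCl2 0.02 mM; doses: 20 µM single dose; incubation: enzyme reaction for 30 min at room temperature; detection: CDP-star luminescence signal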
hIAP block: human IAP inhibitors, primary screen, biochemical, luminescence, uHTS; Intestinal-type alkaline phosphatase (Homo sapiens), P09923; purified IAP, CDP-Star luminescence, 30 min; inhibition, % at 10 µM; 330,000 tested, 0.12% active; AID 2544, 2010;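 active means inhibition reaching a set limit with compound at 10 µM in the primary screen, cut at about 35% in these data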;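 further: plate controls were DMSO wells with enzyme for no effect and no-enzyme buffer wells for full effect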
Numbers without * were called inactive; i = inactive; x = no result given.

SMILES	hIAP act	bIAP activator	mIAP activ	mIAP inh	bIAP inhibitor	hIAP block
Cc1ccccc1C(=O)NC(CC(C)C)C(=O)OCC(=O)c1c(N)n(C)c(=O)n(C)c1=O (stereo not drawn)	1.07	2.1*	1.04	-3.8	-105.4	-7.4
O=C(Cc1ccccc1Cl)Nc1cccc(S(=O)(=O)N2CCCCCC2)c1	1.07	x	2.13*	-113.1	x	-7.4
CCOC(=O)C1CCCN(Cc2ccc(O)c(OC)c2)C1 (stereo not drawn)	1.03	0.9	1.12	-12.4	5.2	-2.9
NC1=NC2(CCN(Cc3ccccc3)CC2)n2c(nc3ccccc32)N1	1.05	3.5*	0.905	9.5	-254.6	-5.2
COc1ccc(S(=O)(=O)N2CCCC(C(=O)Nc3cccc(C(C)=O)c3)C2)cc1 (stereo not drawn)	1.14	2.5*	0.995	0.5	-148.5	-14.1
Cn1nc(C(=O)Nc2ccc(Br)cc2)cc1C(=O)Nc1ccc(Br)cc1	0.841	x	1.03	-2.9	x	15.9
Nc1ccc2nc(CCCCCCCCc3nc4ccc(N)cc4[nH]3)[nH]c2c1	1.44	2*	1.1	-10.4	-95.4	-44.0
O=C(Nc1cccnc1)Nc1cc(Cl)cc(Cl)c1	1.02	1.1	2.46*	-145.8	-5.7	-1.6
O=C(NCCc1ccccc1)c1cc(-c2ccccc2)c(N2CCOCC2)s1	1.16	x	2.81*	-181.3	x	-15.9
Cc1ccc(-n2ncc(C(=O)Nc3cc(Cl)cc(Cl)c3)c2C2CCNCC2)cc1C	x	6.1*	x	x	i	x
O=C(NNC(=O)c1cccc2ccccc12)c1ccc(-c2ccccc2)cc1	1.58	0.8	0.933	6.7	24.0	-58.3
C[C@@H]1NC(=O)c2cc([N+](=O)[O-])cc(I)c2OCC[C@@H](C(=O)NC(CC(=O)O)C(N)=O)NC(=O)[C@H](CC(N)=O)NC1=O (stereo partly drawn)	0.988	1.2	0.553	44.7*	-21.8	1.2
CC(C)(C)NC(=O)C(=O)NN=C1CCCCCC1	1.07	1	1.05	-4.7	2.5	-6.9
Cc1ccc(C(=O)NNC(=O)Cn2nnc3ccccc32)cc1	1.22	x	1.01	-1.2	x	-21.8
Cc1ccc(S(=O)(=O)N(C)C)cc1NC(=S)N1CCc2ccccc21	1.04	1.1	1.01	-1.1	-12.0	-3.8
NS(=O)(=O)c1ccc(CCNc2ccccc2[N+](=O)[O-])cc1	0.694	x	0.912	8.8	x	30.6
COc1ccc(Cl)cc1NC(=O)CN1CCC(n2nnc3cc(C)ccc32)CC1	0.911	5.3*	1.15	-15.2	-434.6	8.9
O=C(C[N+]1(CC#Cc2ccccc2)CCOCC1)c1ccc(Cl)cc1	1.01	1.1	0.993	0.7	-5.7	-1.0
CCn1c2ccccc2c2cc(NC(=O)C3CCN(S(=O)(=O)c4cccs4)CC3)ccc21	1.14	1.3	2.96*	-196.0	-33.2	-14.2
COc1ccccc1NS(=O)(=O)c1cccc(NC(=O)Nc2cccc(Cl)c2)c1	1.05	0.9	2.23*	-123.5	9.9	-5.5
NS(=O)(=O)c1ccc(N2N=C(c3ccccc3)CC2c2ccccc2Br)cc1 (stereo not drawn)	x	x	1.75	-75.5	x	x
Cc1nn(C)c(C)c1NC(=O)Nc1cccc(C(F)(F)F)c1	1.06	0.9	1.04	-4.5	5.7	-6.3
C[C@@H](NC(=O)/C(C#N)=C/c1ccc(O)c(O)c1)c1ccccc1	0.683	x	0.761	23.9	x	31.7
CC(=O)NC(NC(=S)Nc1ccc(C)cc1C)C(Cl)(Cl)Cl (stereo not drawn)	0.986	x	1.14	-13.5	x	1.4
O=C(Cc1cccc2ccccc12)N/N=C/c1ccc(OC(=O)/C=C/c2ccco2)cc1	0.938	0.9	0.366	63.4*	6.9	6.2
SMILES	hIAP act	bIAP activator	mIAP activ	mIAP inh	bIAP inhibitor	hIAP block
Cn1c(O)c(C2=c3ccccc3=NC2=O)[nH]c1=S	1.1	1	0.775	22.5	2.8	-9.6
COc1ccc(OCC(O)Cn2c(=N)n(Cc3ccccc3)c3ccccc32)cc1 (stereo not drawn)	1.09	2.8*	1.04	-4.1	-177.8	-9.1
CCN(CC)C(=O)COc1ccc(S(=O)(=O)N2CCCC2)cc1	1.11	x	0.965	3.5	x	-11.4
Cc1ccc(S(=O)(=O)CCC(=O)OCc2cc(C)ccc2C)cc1	1.12	x	1.02	-2.1	x	-12.3
COc1ccccc1NC(=O)CSc1ccc(-c2ccccn2)nn1	0.914	x	0.931	6.9	x	8.6
CCc1ccc(-c2cc(C(=O)N/N=C/c3ccco3)[nH]n2)cc1	1.65	1	1.03	-2.7	1.9	-65.0
Cc1ccc(OCCCn2c(CO)nc3ccccc32)cc1	1.22	6.7*	0.969	3.1	i	-22.2
COc1ccccc1-c1cc(C(=O)N2CCN(S(=O)(=O)c3ccc(C)cc3)CC2)[nH]n1	1.2	x	2.28*	-127.9	x	-19.7
S=C(NCc1cccc(Cl)c1)NC1CCCCC1	1.29	1	2.47*	-146.8	4.9	-29.0
Cc1nc2cc(NC(=O)NCc3ccc4c(c3)OCO4)ccc2o1	0.96	0.8	1.05	-4.9	15.8	4.0
c1ccc2c3c([nH]c2c1)C(C1CCCCC1)N(Cc1ncc[nH]1)CC3 (stereo not drawn)	1.1	2.1*	1.24	-24.0	-109.1	-9.7
CC(NC(=S)Nc1ccc(OC(F)F)c(Cl)c1)C(C)(C)C (stereo not drawn)	1.46	0.9	3.48*	-247.7	7.4	-46.1
CC1CCCC(NC(=S)Nc2cccc(S(=O)(=O)N(C)C)c2)C1C (stereo not drawn)	1.23	1	4.92*	-392.3	4.3	-23.4
CCN(CC)CCCNC(=O)CNC(=S)N(CCCN1CCOCC1)Cc1cccs1	1.14	2.1*	1.05	-5.5	-111.6	-14.2
COc1ccccc1[C@H]1C(c2ccc(F)cc2)=NN(c2ccccc2)[C@@H]1CO	x	x	1.56	-55.7	x	x
Cc1ccc(C)n1-c1ccc(C(=O)NN)s1	1.21	2.1*	1.13	-12.7	-110.1	-20.7
COc1cc(NC(=O)c2ccc3c(c2)OCO3)c2ncccc2c1	1.04	10.6*	0.976	2.4	i	-4.0
Nc1c(C(=O)Nc2ccc(Br)cc2)sc2nc(-c3ccco3)ccc12	0.692	1	0.627	37.3	0.0	30.8
CCn1cnc2c1c(=O)[nH]c(=O)n2Cc1ccccc1	0.953	x	1.08	-7.9	x	4.7
O=C(NCCc1cccc(Cl)c1)c1cc2ccccc2oc1=O	1.03	x	0.591	40.9*	x	-2.8
O=C(Nc1cc(Cl)cc(Cl)c1)N1CCCC1	0.97	x	2.12*	-111.9	x	3.0
